Source: PubChem BioAssay
Compounds with a hit are over-represented: about 1.2% of the library has one in this group of screens.
CAL PDZ FP-1: human CAL PDZ-peptide interaction inhibition. AID 504414. purified CAL PDZ, TMR-peptide fluorescence polarization, 1 h. Q9HD26. inhibition, % at 20 µM. actives 0.02% (n = 330,000);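 active means highest replicate inhibition of at least 40%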;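 further: plate controls were DMSO neutral control wells for no effect and unlabeled competitor peptide control wells for full effect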
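Test system: tagged CAL PDZ domain / Buffer or medium: sodium phosphate/NaCl buffer pH 7.4 with TCEP, IgG, Thesit / Reagent: TMR-labelled reporter peptide T*-PRC34 bound in PDZ groove / Compound dosing: single point, 20 µM / Schedule: 1 h incubation at room temperature before polarization reading / Technique: fluorescence polarization (mP) / Benchmarks: unlabelled peptide, DMSO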
CAL PDZ FP-2: inhibitors of human CAL PDZ peptide binding. inhibition, % at 24.9 µM. AID 602252. purified CAL PDZ, TMR-peptide fluorescence polarization, 1 h. actives 0.92% (n = 300,000). Q9HD26;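 active means mean inhibition of at least 30% with at least half of replicates also reaching 30%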;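 further: 0% = DMSO neutral control and 100% = excess unlabeled competitor peptide PRC23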
ARNT-TACC3 inh: disruptors of human ARNT/TACC3 interaction. actives 0.66% (n = 390,000). AlphaScreen His-ARNT PAS-B/GST-TACC3 binding, luminescence; TACC3 fragment carries E629A point mutation. AID 623870. inhibition, % at 9.99 µM;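 active means mean inhibition of replicates at least 50% and at least half of replicates each reaching 50%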;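 further: 0% = complete ARNT plus TACC3 wells and 100% = ARNT alone without TACC3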
ARNT Alpha ctr-1: counter-screen for ARNT/TACC3 inhibitors: AlphaScreen artifacts | actives 50% (n = 1,200) | AID 651705 | His-ARNT PASB-GST AlphaScreen artifact counter-screen, luminescence | AC50, µM (highest dose often 68 µM), inactives show top-dose activity change, negative = signal decrease | shares compounds with ARNT-TACC3 inh;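 active means every separate test run was called active for a drop in luminescence, with AC50 within twice the top valid dose, actives reach about 71 µM in these data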
ARNT Alpha ctr-2: counter-screen for ARNT-TACC3 inhibitors: AlphaScreen artifacts; shares compounds with ARNT-TACC3 inh; Dual-tagged His-ARNT PASB-GST AlphaScreen artifact counter-screen; AC50, µM; actives 70% (n = 45); AID 720564;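 active means luminescence drop, with half-maximal potency fitted within twice the sample's top valid dose, cut at about 70 µM in these data; inactive means the rest, including signal moving the wrong way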
Starred values were filed as active, the others as inactive; . = no result given; + = active, no number; [ ] = another dose, or the depositor's remark.

SMILES	CAL PDZ FP-1	CAL PDZ FP-2	ARNT-TACC3 inh	others
Cc1[nH][nH]c(=O)c1C(c1c(C)[nH][nH]c1=O)c1cn(Cc2cccc3ccccc23)c2ccccc12	0.5	-2.2	26.4*	ARNT Alpha ctr-1=46.5µM*
CC(C)(C)CCNC(=O)c1cc(-c2ccccc2)on1	.	.	.	ARNT Alpha ctr-1=67.6µM*
CNC[C@H]1Oc2ccc(NS(=O)(=O)c3ccccc3)cc2CC(=O)N([C@@H](C)CO)C[C@H]1C	.	.	-8.3
C[C@H]1CN([C@@H](C)CO)C(=O)c2cccc(NS(=O)(=O)c3cn(C)cn3)c2O[C@H]1CN(C)Cc1ccc2c(c1)OCO2	.	.	-5.8
CC(C)(/C=N/O)/[N+]([O-])=C/c1ccco1	-0.5	-0.3	-1.6
Cc1cc(N2CCN(C(=O)c3ccco3)CC2)c2ccccc2n1	-0.1	-0.8	2.3
O=C(O)c1ccc(Cl)c(S(=O)(=O)N2CCCC2)c1	0.0	3.2	-3.9
Cc1nnc2sc(SCc3ccc(Cl)cc3)nn2c1=O	-1.0	-1.6	0.0
c1ccc(-c2n[nH]c(-c3ccccn3)n2)nc1	0.0	4.5	59.6*	ARNT Alpha ctr-1=7.5µM*
Cc1cc(C)cc(-n2ncc3c2CCCC3NC(=O)c2cc(C)[nH]n2)c1 (stereo not given)	-2.6	-4.9	0.2
O=C(NCCN1CCCCC1)c1cc(-c2ccccc2)on1	.	.	.	ARNT Alpha ctr-1=4.6%[38 µM]
O=S(=O)(N[C@H]1CC[C@H](CCn2cc(-c3ccccn3)nn2)O[C@H]1CO)c1cccc(F)c1	.	.	67.0*	ARNT Alpha ctr-1=43.2µM*
C[C@H](CO)N1C[C@H](C)[C@@H](CN(C)C(=O)Nc2ccc(F)cc2)Oc2ccc(NS(=O)(=O)c3ccccc3)cc2C1=O	.	.	-10.8
CCOc1ccc2c(c1)c(N=NC(=N)N)c(O)n2C	0.1	-2.8	36.3*	ARNT Alpha ctr-1=-25.0%
CCOc1ccccc1-n1c(SCC(=O)N(CC)CC)nnc1-c1ccccn1	0.2	.	14.2
CCOC(=O)C(NCc1ccccn1)(NC(=O)c1cccnc1)C(F)(F)F (stereo not given)	0.3	-4.4	65.7*	ARNT Alpha ctr-1=-16.3%
COc1ccc(-c2nnc(SCC(=O)NC3CC3)o2)cc1	0.7	-3.3	+	ARNT Alpha ctr-1=1.2%
CC(=O)N(C)C[C@H]1OCc2ccccc2-c2c(n(C)c3ccccc23)C(=O)N([C@H](C)CO)C[C@H]1C	.	.	5.8
COc1ccc(CCNC(=O)C23CCC(C)(C(=O)C2Br)C3(C)C)cc1OC (stereo not given)	0.2	-0.9	49.3*
COc1ccc(S(=O)(=O)N(C)C[C@H]2OCCCC[C@@H](C)Oc3ccc(NC(=O)CCCCCC(=O)Nc4ccccc4N)cc3C(=O)N([C@H](C)CO)C[C@@H]2C)cc1	.	.	-9.8
C[C@@H]1CN([C@@H](C)CO)C(=O)c2cccc(NC(=O)c3cnccn3)c2O[C@@H]1CN(C)C	.	.	-9.7
C[C@H]1CN([C@@H](C)CO)C(=O)c2cccc(NC(=O)C3CC3)c2O[C@@H]1CN(C)Cc1ccc(Cl)c(Cl)c1	.	.	-6.9
CCC(=O)NC(c1ccc(N(C)C)cc1)c1c(O)ccc2ccccc12 (stereo not given)	0.1	-3.1	38.3*	ARNT Alpha ctr-1=54.2µM*
CC1CCN(S(=O)(=O)c2ccc(C(=O)Nc3nnc(-c4ccccn4)o3)cc2)CC1	-1.9	0.9	41.6	ARNT Alpha ctr-2=>136
CN1C(=O)c2cc(NC(=O)c3cnccn3)ccc2OC[C@@H]2O[C@@H](CC(=O)O)CC[C@H]21	.	.	-1.2
SMILES	CAL PDZ FP-1	CAL PDZ FP-2	ARNT-TACC3 inh	others
COc1ccc(CNC(=O)C[C@@H]2C=C[C@@H](NC(=O)Nc3ccc4c(c3)OCO4)[C@@H](CO)O2)cc1	.	.	-4.7
O=C(NCC1CCCCC1)c1cc(-c2ccccc2)on1	.	.	.	ARNT Alpha ctr-1=3.7%[38 µM]
O=C([C@H]1[C@H](CO)[C@H]2Cn3c(cccc3=O)[C@H]2N1CC1CCCC1)N1CCc2ccccc2C1	.	.	11.1
CC(=O)c1cccc(NC(=O)Cn2c(=O)oc3cc(S(=O)(=O)N4CCCC4)ccc32)c1	-2.2	-1.4	-3.9
CCOC(=O)C1=NNC(C(=O)c2ccccc2)C1c1ccc(Cl)cc1 (stereo not given)	-0.8	.	-2.8
O=C(Nc1ccc(F)cc1)N[C@@H]1C=C[C@@H](CC(=O)N2CCOCC2)O[C@H]1CO	.	.	1.7
Cn1c(CNc2ccccc2O)nc2ccccc21	-0.3	1.1	66.9*	ARNT Alpha ctr-1=-31.9%
COc1ccccc1C(CCNCc1ccc(N(C)C)cc1)c1ccc(OC(C)C)cc1 (stereo not given)	.	-13.2	+	ARNT Alpha ctr-1=7.71µM*
COC(=O)C1(NC(=O)CNC(=O)OCc2ccccc2)CCCC1	0.1	-2.4	+	ARNT Alpha ctr-1=-0.6%
C[C@@H]1CN([C@@H](C)CO)C(=O)Cc2cc(NC(=O)Nc3ccc(F)cc3)ccc2O[C@@H]1CN(C)Cc1ccc2c(c1)OCO2	.	.	14.1
